Bioassay records as filed in PubChem.
TMEM16A act: activators or potentiators of mouse TMEM16A chloride channel; Q8BHY3; HEK293 TMEM16A/YFP-H148Q/I152L, iodide quench fluorescence; hits give low values; B-score at 10 µM; 340,000 tested, 0.3% active; AID 623877;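 active = fluorescence-ratio B-score plate-corrected deviation score at least 3 library SD below zero, with starting fluorescence score within 5 deviations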;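 also: channel opened by trigger with iodide after compound preincubation; score built on the fluorescence ratio of max minus min over baseline; more negative score means more quench and so TMEM16A activation or potentiation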
ANO1 block: inhibitors of mouse TMEM16A calcium-activated chloride channel | normalized B-score (activity score, 25-100; higher = stronger inhibition) at 10 µM | HEK293 TMEM16A/YFP iodide influx fluorescence, ionomycin | 310,000 tested, 1.2% active | Q8BHY3 | AID 588511;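 active = ratio plate-corrected score three or more library SD toward inhibition, starting fluorescence score within five deviations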;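 also: score derived from kinetic fluorescence span divided by baseline fluorescence per well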
CRFR2-BP ag: CRF-BP/CRF-R2 complex agonism | HEK293 CRF-R2/CRF-BP, calcium dye fluorescence (FLIPR); percent of saturating CRF peptide response | activation, % at 13.2 µM | 350,000 tested, 0.46% active | AID 588473;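 active = activation of at least 50%, plus an integration ratio under a set limit after plate pattern correction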;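 also: plate controls were neutral control wells without compound for no effect and CRF at EC100 for full effect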
CRFR2-BP antag: blocks CRF-induced signaling of the CRF-BP/CRF-R2 complex; 350,000 tested, 0.59% active; HEK293 CRF-R2/CRF-BP, CRF-induced calcium fluorescence; inhibition, % at 11.8 µM; AID 588475;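 active = inhibition of the ligand-induced calcium signal above about 50% at the single tested concentration, limit read from the data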
TAAR1 antagonist: antagonists of human TAAR1; Q96RJ0; CHO RD-HGA16 TAAR1, Fluo-8 calcium fluorescence, antagonist; inhibition, % at 3 µM; 360,000 tested, 1.5% active; AID 624466;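 active = inhibition above a per-plate cutoff, the mean inhibition of test compounds on that plate plus 3 SD, cut at about 49% in these data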;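 also: 0% = DMSO plus EC80 beta-PEA response and 100% = DMSO alone without agonist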
Target sequence (Q96RJ0 whole entry, looked up): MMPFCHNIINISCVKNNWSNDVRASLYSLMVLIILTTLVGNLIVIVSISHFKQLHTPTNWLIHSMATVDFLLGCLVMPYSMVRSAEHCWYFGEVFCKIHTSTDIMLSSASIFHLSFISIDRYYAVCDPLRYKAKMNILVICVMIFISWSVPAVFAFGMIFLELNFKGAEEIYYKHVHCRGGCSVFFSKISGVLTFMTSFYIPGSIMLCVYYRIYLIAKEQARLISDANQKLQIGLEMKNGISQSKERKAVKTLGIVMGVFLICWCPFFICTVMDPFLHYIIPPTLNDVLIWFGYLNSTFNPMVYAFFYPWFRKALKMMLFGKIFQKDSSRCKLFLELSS
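Assay system: RD-HGA16 CHO cells with stable hTAAR1 and Gα16 / Reagent: EC80 β-phenethylamine stimulus / Doses: 3 µM, single point / Timing: dye loading 75 min at 37 °C, then 30 min room temperature / Measured by: Fluo-8 intracellular calcium dye fluorescence, real-time kinetic reads / Controls: vehicle wells and EC80 agonist wells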
TAAR1 agonist: human TAAR1 agonism; activation, % at 3 µM; CHO RD-HGA16 TAAR1, Fluo-8 calcium fluorescence; vehicle wells 0%, saturating PEA agonist 100%; AID 624467; 360,000 tested, 0.99% active;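 active = activation above the mean activation of all test compounds in the run plus 3 SD, cut at about 38% in these data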
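System: CHO RD-HGA16 cells carrying human TAAR1 plus Gα16; Incubation: 17-24 h seeding, 75 min 37 °C dye, 30 min RT; Measured by: Fluo-8 fluorescence, 5 s baseline then 140 s kinetic read; Control set: DMSO and PEA EC100; Replication: single well for each compound.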
* hit, by the source's call; i = inactive; . = no result given. An excerpt weighted towards active compounds, which were near 3.9% of everything screened.

SMILES	TMEM16A act	ANO1 block	CRFR2-BP ag	CRFR2-BP antag	TAAR1 antagonist	TAAR1 agonist
Clc1ccc(C(c2nnnn2C2CCCC2)N2CCN(c3nc4ccccc4s3)CC2)cc1 (stereo not given)	-12*	i	0.0	21.0	8.5	3.0
Cc1cc(=O)n2[nH]c(Nc3cccc(Cl)c3)nc2n1	i	i	116.1*	-13.4	-17.4	0.4
NNc1nc2c(Cl)ccc(Cl)c2s1	i	i	-0.8	-40.4	5.5	38.9*
CCN(C(=O)COC(=O)c1ccc([N+](=O)[O-])o1)c1cccc2ccccc12	i	.	-0.1	-3.2	-10.6	4.2
Nc1nnc(SCc2ccc(F)cc2Cl)s1	i	i	-6.8	58.3*	.	.
COc1ccc(CN2CCN(C(=O)c3cccs3)CC2)c(OC)c1OC	i	i	-2.0	57.9*	9.6	2.3
Cc1ccc(S(=O)(=O)N2CCN(C(=O)COC(=O)c3oc4ccccc4c3C)CC2)cc1	i	i	1.3	2.0	5.0	2.2
COc1ccc(CNC(=O)C2Cc3cc(S(=O)(=O)N4CCCC4)ccc3N2C(C)=O)c(OC)c1 (stereo not given)	i	i	0.2	8.0	-21.6	3.8
COCCn1nnnc1C(c1cc2cc(OC)ccc2[nH]c1=O)N1CCC(Cc2ccccc2)CC1 (stereo not given)	i	i	-0.4	-21.9	8.2	7.0
O=C1N(Cc2cccc(Cl)c2)C[C@@H]2C[C@@H](c3c[nH]c4ccccc34)N3CCC[C@@]123	-4.64*	i	5.6	-13.2	11.2	7.7
O=[N+]([O-])c1ccc(N=Nc2c(Cl)cc(O)cc2Cl)cc1	-5.23*	100*	31.1	40.7	58.8*	3.4
CCn1cc(S(=O)(=O)NCc2ccccc2Br)cn1	i	i	3.3	10.7	-10.1	-0.9
CC(=O)N/N=C/c1cc(C(C)(C)C)cc(/C=N/NC(C)=O)c1O	i	i	76.9*	-66.2	12.7	9.9
CCC/C(C#Cc1ccc(N(C)C)cc1)=C1/c2ccccc2C(=O)N1c1ccccc1	i	.	78.7*	-36.5	33.7	12.5
CCN1CCc2c(sc(NC(=S)NC(=O)c3ccc(Cl)cc3)c2C(N)=O)C1	i	i	15.9	-2.8	10.1	10.3
CC[C@@H]1CCCCc2ccccc2[C@H](C(=O)C[C@H](O)CC(C)=O)OC1=O	i	.	1.2	51.3*	9.2	1.1
CCCCNCc1ccc(OCc2ccc(Cl)nc2)c(OC)c1	i	i	-1.0	13.5	-24.8	2.0
O=C(c1ccc(Cl)c(S(=O)(=O)Nc2ccccc2C(=O)N2CCc3ccccc3C2)c1)N1CCc2ccccc2C1	i	i	-0.3	53.8*	35.5	5.8
O=C(Cc1ccccc1)Nc1cccc(-c2nnc(-c3ccco3)o2)c1	i	i	0.2	0.7	35.4	21.8
CC1(c2nnc(-c3ccncc3)o2)CC(c2c(Cl)cccc2Cl)=NO1 (stereo not given)	i	i	-1.1	9.9	32.4	13.2
O=c1c2cc(C(F)(F)F)ccc2sn1-c1ccccc1	.	.	60.8*	44.7	25.2	35.7
COc1cccc(-c2csc(N3CCN(C(=O)Nc4ccccc4Cl)CC3)n2)c1	i	i	-0.3	-4.8	23.2	9.6
C=C(C)Cn1c(C)cc(C)c(S(=O)(=O)c2cccc(C)c2)c1=O	i	100*	-1.5	39.2	-1.2	8.6
CCNC(=O)C1(C)CCCN1C(=O)c1cc(C)on1 (stereo not given)	.	.	.	.	2.3	2.0
CC(C)C[C@H](NC(=O)[C@H](Cc1ccccc1)n1c(=O)[nH]c2ccccc2c1=O)C(=O)N1CCC(C(=O)O)CC1	-13.4*	i	-2.5	1.3	-16.1	1.6
O=S(=O)(Nc1nc2ccccc2nc1NCC1CCCO1)c1cc(Cl)ccc1Cl (stereo not given)	i	i	-2.2	10.4	-31.0	0.5
CSC(=NS(=O)(=O)c1ccccc1)NNC(=O)c1c(-c2c(Cl)cccc2Cl)noc1C	.	.	.	.	-9.6	2.3
COc1cccc(CNC(=O)c2ccc(CS(=O)Cc3ccc(C)cc3)o2)c1 (stereo not given)	i	i	-1.0	17.5	1.4	-1.3
COc1ccc(/C=C2/C(=O)N(c3ccccc3)N=C2C)cc1OC	i	i	-1.8	15.2	-23.2	32.4
COc1cc(C(C)=O)ccc1OCC(=O)N(CCC1=CCCCC1)c1c(N)n(Cc2ccccc2)c(=O)[nH]c1=O	i	i	0.2	6.9	-37.1	1.7
